Measured values published in ChEMBL document CHEMBL5032510, “Identification of Novel Fused Heteroaromatics-Based MALT1 Inhibitors by High-Throughput Screening to Treat B Cell Lymphoma” (J Med Chem, 2021).
pIC50: −log10 of the molar value. Activity calls are given as the source filed them. The calls are words filed in the database; no cut-off is given here.

Tests used:
[1] = biological target: T1, Mucosa-associated lymphoid tissue lymphoma translocation protein 1 (Homo sapiens, UniProt Q9UDY8); assay: Inhibition of N-terminal his-tagged GCN4 leucine zipper fused human MALT1 […] expressed in Escherichia coli using Ac-LVSR-AMC as substrate by HTS assay
T1 sequence (Q9UDY8 whole entry): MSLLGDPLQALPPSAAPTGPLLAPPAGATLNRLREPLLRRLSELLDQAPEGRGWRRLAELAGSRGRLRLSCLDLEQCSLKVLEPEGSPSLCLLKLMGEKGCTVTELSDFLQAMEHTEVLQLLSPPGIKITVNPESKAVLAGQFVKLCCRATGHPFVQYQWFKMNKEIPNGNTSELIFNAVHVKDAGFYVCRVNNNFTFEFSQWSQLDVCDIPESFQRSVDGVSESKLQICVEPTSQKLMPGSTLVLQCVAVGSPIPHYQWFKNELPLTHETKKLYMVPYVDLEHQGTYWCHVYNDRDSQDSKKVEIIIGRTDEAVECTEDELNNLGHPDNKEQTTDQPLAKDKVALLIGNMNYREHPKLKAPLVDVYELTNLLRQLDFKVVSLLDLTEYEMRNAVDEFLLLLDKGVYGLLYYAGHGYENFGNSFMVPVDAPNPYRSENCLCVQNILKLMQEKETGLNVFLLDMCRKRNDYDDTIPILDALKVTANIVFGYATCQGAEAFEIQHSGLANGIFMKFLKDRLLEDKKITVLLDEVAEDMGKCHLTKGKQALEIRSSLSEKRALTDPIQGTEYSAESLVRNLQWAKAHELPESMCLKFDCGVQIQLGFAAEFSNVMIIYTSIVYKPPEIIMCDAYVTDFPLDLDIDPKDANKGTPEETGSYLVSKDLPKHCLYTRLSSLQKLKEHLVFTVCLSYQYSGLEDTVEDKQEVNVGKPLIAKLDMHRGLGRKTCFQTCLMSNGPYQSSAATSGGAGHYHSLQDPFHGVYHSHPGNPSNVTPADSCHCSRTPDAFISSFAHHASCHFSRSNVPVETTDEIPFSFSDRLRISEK

OCI-Ly1 = assay: Antiproliferative activity against human OCI-Ly1 cells assessed as inhibition of cell growth incubated for 72 hrs by Celltiter-Glo luminescent assay; format: functional
Method in brief: (§1)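 Exponentially growing cells were seeded at 1 × 10⁴ per 100 μL. HBL-1 and TMD8 were kept in RPMI with 10% FBS, 2 mM glutamine and 10 mM HEPES; OCI-LY1 in Iscove's medium with 20% FBS; all at 37 °C and 5% CO2. Cells were exposed to DMSO or 2-fold serial dilutions from 100 μM for 72 h, in triplicate on one plate. CellTiter-Glo luminescence was read after 1 h. Growth inhibition was calculated against control, accounting for initial cell number, and GI50 was fitted.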

[2] = Antiproliferative activity against human HBL1 cells assessed as inhibition of cell growth incubated for 72 hrs by Celltiter-Glo luminescent assay; format: functional; method in brief: as §1
TMD8 = assay: Antiproliferative activity against human TMD8 cells assessed as inhibition of cell growth incubated for 72 hrs by Celltiter-Glo luminescent assay; format: functional; method in brief: as §1

| pIC50 [1] | GI50 (OCI-Ly1) [µM] | Compound | GI50 [2] [µM] | GI50 (TMD8) [µM] | Activity (OCI-Ly1) |
| --- | --- | --- | --- | --- | --- |
| < 4.60 |  | COc1ccc(OC)c(NC(=O)c2sc(=S)n3c2[nH]c(=O)c2cc(OC)c(OC)cc23)c1 |  |  |  |
| 5.08 | 22.8 | O=C(O)c1cccc(NC(=O)c2sc(=S)n3c2[nH]c(=O)c2ccc(Cl)cc23)c1 | 22.8 | 22.8 |  |
| 5.49 | 13.3 | COc1ccc(OC)c(NC(=O)c2sc(=S)n(-c3cccc(C(F)(F)F)c3)c2NC(=O)CCl)c1 | 2.2 | 1.3 |  |
| < 4.60 |  | COc1ccc(OC)c(NC(=O)c2sc(=S)n3c2[nH]c(=O)c2cc(OC)ccc23)c1 |  |  |  |
| 5.28 | 36.8 | O=C(NCc1ccco1)c1sc(=S)n2c1[nH]c(=O)c1cc(Br)ccc12 | 13.2 | 16.2 |  |
| 4.73 |  | COc1ccc(OC)c(NC(=O)c2sc(=S)n3c2[nH]c(=O)c2ccc(Br)cc23)c1 |  |  |  |
| < 4.60 |  | COc1cccc(NC(=O)c2sc(=S)n3c2[nH]c(=O)c2ccccc23)c1 |  |  |  |
| 5.60 |  | COC(=O)c1ccc2c(=O)[nH]c3c(C(=O)Nc4cc(Cl)cc(Cl)c4)sc(=S)n3c2c1 |  |  |  |
| 4.91 |  | CC(C)c1ccc(S(=O)(=O)Nc2ccc(N3CCC(Cc4ccccc4)CC3)cc2C(=O)O)cc1 |  |  |  |
| < 4.60 |  | CCc1ccc(NC(=O)c2sc(=S)n3c2[nH]c(=O)c2ccccc23)cc1 |  |  |  |
| 5.49 | 28.1 | COc1ccc(OC)c(NC(=O)c2sc(=S)n3c2[nH]c(=O)c2cc(Cl)ccc23)c1 | 14 | 12.4 |  |
| < 4.60 |  | O=C(Nc1ccc(Cl)c(Cl)c1)c1sc(=S)n2c1[nH]c(=O)c1ccccc12 |  |  |  |
| 5.64 | 30 | O=C(NCc1ccccc1Cl)c1sc(=S)n2c1[nH]c(=O)c1cc(Br)ccc12 | 19 | 15 |  |
| 5.66 | 10 | O=C(Nc1cc(Cl)cc(Cl)c1)c1sc(=S)n2c1[nH]c(=O)c1ccccc12 | 8 | 3.7 |  |
| 4.78 | 11.2 | Cc1ccc(NC(=O)Nc2ccc3nc(N4CCN(C)CC4)cc(C)c3c2)cc1Cl | 5.56 | 5.56 |  |
| 4.89 | 16.1 | COc1cccc(CNC(=O)c2sc(=S)n3c2[nH]c(=O)c2cc(Br)ccc23)c1 | 16.1 | 16.1 |  |
| 5.19 | 26 | Cc1ccc(NC(=O)c2sc(=S)n3c2[nH]c(=O)c2cc(Br)ccc23)c(C)c1 | 17 | 10 |  |
| 5.21 | 23 | COc1ccccc1NC(=O)c1sc(=S)n2c1[nH]c(=O)c1cc(Cl)ccc12 | 17 | 17 |  |
| 5.42 | 12.1 | COc1ccc(OC)c(NC(=O)c2sc(=S)n(-c3cccc(F)c3)c2NC(=O)CCl)c1 | 1.6 | 1.5 |  |
| 5.19 | 34 | COC(=O)c1ccc2c(=O)[nH]c3c(C(=O)Nc4ccc(-c5ccccc5)cc4)sc(=S)n3c2c1 | 16 | 23 |  |

| pIC50 [1] | GI50 (OCI-Ly1) [µM] | Compound | GI50 [2] [µM] | GI50 (TMD8) [µM] | Activity (OCI-Ly1) |
| --- | --- | --- | --- | --- | --- |
| 5.28 | 20.7 | COc1ccc(OC)c(NC(=O)c2sc(=S)n3c2[nH]c(=O)c2ccc(Cl)cc23)c1 | 8.2 | 8.4 |  |
| 5.44 | 48 | Cc1ccc(Cl)cc1NC(=O)c1sc(=S)n2c1[nH]c(=O)c1cc3c(cc12)OCO3 | 32 | 12 |  |
| 5.29 | 18.6 | COC(=O)c1ccc2c(=O)[nH]c3c(C(=O)Nc4ccc(Cl)cc4)sc(=S)n3c2c1 | 14.8 | 4.4 |  |
| 4.88 |  | Cc1ccc(S(=O)(=O)C2=C(O)C(=O)N(Cc3ccc(F)cc3)C2c2ccc(C(C)C)cc2)cc1 (stereo not drawn) |  |  |  |
| 5.16 | 12.9 | COc1ccc(OC)c(NC(=O)c2sc(=S)n3c2[nH]c(=O)c2cc(Br)ccc23)c1 | 11.7 | 11 |  |
| 5.36 |  | O=C(Nc1cccc(Cl)c1[N+](=O)[O-])c1sc(=S)n2c1[nH]c(=O)c1ccc(Cl)cc12 |  |  |  |
| 5.26 | 11.8 | COc1ccc(OC)c(NC(=O)c2sc(=S)n(-c3cccc(C#N)c3)c2NC(=O)CCl)c1 | 1.7 | 1.6 |  |
| 5.28 | 13.4 | COC(=O)c1ccc2c(=O)[nH]c3c(C(=O)Nc4cc(OC)ccc4OC)sc(=S)n3c2c1 | 6.7 | 7 |  |
| 5.15 | 13 | COc1ccc(OC)c(NC(=O)c2sc(=S)n(-c3ccc(Cl)cc3)c2NC(=O)CCl)c1 | 1.5 | 1 |  |
| < 4.60 |  | COc1ccc(OC)c(NC(=O)c2sc(=S)n3c2[nH]c(=O)c2ccc(OC)cc23)c1 |  |  |  |
| < 4.60 |  | O=C(Nc1ccc(Cl)cc1)c1sc(=S)n2c1[nH]c(=O)c1ccccc12 |  |  |  |
| 4.67 |  | Cc1ccc2c(c1)c(=O)[nH]c1c(C(=O)Nc3ccccc3C)sc(=S)n12 | 24.7 | 24.7 |  |
| 4.94 |  | COc1ccc(OC)c(NC(=O)c2sc(=S)n3c2[nH]c(=O)c2cc(F)c(F)cc23)c1 |  |  |  |
| 5.15 |  | Cc1ccc(NC(=O)c2sc(=S)n3c2[nH]c(=O)c2cc(C)ccc23)c(C)c1 | 20.4 | 15.6 | inactive |
| 4.83 | 23.7 | O=C(O)c1cccc(NC(=O)c2sc(=S)n3c2[nH]c(=O)c2cc(Br)ccc23)c1 | 12.4 | 23.7 |  |
| 4.84 | 15 | COC(=O)c1ccc2c(=O)[nH]c3c(C(=O)Nc4ccccc4C)sc(=S)n3c2c1 | 13.1 | 15 |  |
| 5.39 | 13.4 | CSc1ccc2c(c1)N(CCC1CCCCN1C)c1ccccc1S2 (stereo not drawn) [THIORIDAZINE] | 6.6 | 5.9 |  |
| 5.49 |  | CCc1ccccc1NC(=O)c1sc(=S)n2c1[nH]c(=O)c1ccc(C(=O)OC)cc12 |  |  |  |
| 4.79 | 17.1 | O=C(Nc1cccc(F)c1)c1sc(=S)n2c1[nH]c(=O)c1cc(Br)ccc12 | 17.1 | 17.1 |  |
| 5.13 |  | O=C(Nc1cc(Cl)cc(Cl)c1)c1sc(=S)n2c1[nH]c(=O)c1ccc(Cl)cc12 |  |  |  |

| pIC50 [1] | GI50 (OCI-Ly1) [µM] | Compound | GI50 [2] [µM] | GI50 (TMD8) [µM] | Activity (OCI-Ly1) |
| --- | --- | --- | --- | --- | --- |
| 5.33 | 25.6 | CCOc1ccc(OCC)c(NC(=O)c2sc(=S)n3c2[nH]c(=O)c2ccc(Cl)cc23)c1 | 12.1 | 12.1 |  |
| < 4.60 |  | COc1ccccc1NC(=O)c1sc(=S)n2c1[nH]c(=O)c1ccccc12 |  |  |  |
| 5.28 |  | CCc1ccccc1NC(=O)c1sc(=S)n2c1[nH]c(=O)c1cc(F)c(F)cc12 |  |  |  |
| 4.92 |  | Cc1ccccc1C1CCN(c2ccc(NC(=O)c3ccc(Cl)cc3)c(C(=O)O)c2)C1 (stereo not drawn) |  |  |  |
| 4.69 |  | O=C(Nc1ccccc1Cl)c1sc(=S)n2c1[nH]c(=O)c1ccccc12 |  |  |  |
| 5.36 |  | CCc1ccccc1NC(=O)c1sc(=S)n2c1[nH]c(=O)c1cc(Br)ccc12 |  |  |  |
| 4.77 |  | COc1ccc(OC)c(NC(=O)c2sc(=S)n3c2[nH]c(=O)c2ccc(F)cc23)c1 |  |  |  |
| 5.11 |  | COc1ccccc1NC(=O)c1sc(=S)n2c1[nH]c(=O)c1ccc(Br)cc12 |  |  |  |
| 5.16 |  | COC(=O)c1ccc2c(=O)[nH]c3c(C(=O)Nc4ccc(Cl)c(Cl)c4)sc(=S)n3c2c1 |  |  |  |
| 5.29 |  | CCc1ccccc1NC(=O)c1sc(=S)n2c1[nH]c(=O)c1ccc(Cl)cc12 |  |  |  |
| < 4.60 |  | COc1ccc(OC)c(NC(=O)c2sc(=S)n3c2[nH]c(=O)c2ccccc23)c1 |  |  |  |
| 4.89 |  | COc1cccc(CNC(=O)c2sc(=S)n3c2[nH]c(=O)c2cc(Cl)ccc23)c1 | 28.2 | 21.6 |  |
| 5.37 |  | COC(=O)c1ccc2c(=O)[nH]c3c(C(=O)Nc4ccc([N+](=O)[O-])cc4)sc(=S)n3c2c1 |  |  |  |
| < 4.60 |  | COc1ccc(NC(=O)c2sc(=S)n3c2[nH]c(=O)c2ccccc23)cc1 |  |  |  |
| 5.52 |  | COC(=O)c1ccc2c(=O)[nH]c3c(C(=O)Nc4cccc(Cl)c4[N+](=O)[O-])sc(=S)n3c2c1 |  |  |  |
| 4.96 |  | Cc1ccccc1NC(=O)c1sc(=S)n2c1[nH]c(=O)c1ccc(Cl)cc12 |  |  |  |
| 4.83 |  | CCc1ccccc1NC(=O)c1sc(=S)n2c1[nH]c(=O)c1ccccc12 |  |  |  |
| < 4.60 |  | O=C(Nc1ccccc1)c1sc(=S)n2c1[nH]c(=O)c1ccccc12 |  |  |  |
| 5.59 |  | O=C(Nc1ccc([N+](=O)[O-])cc1)c1sc(=S)n2c1[nH]c(=O)c1ccc(Cl)cc12 |  |  |  |
